Measured values taken from ChEMBL document CHEMBL3877264, “Quinolidene-rhodanine conjugates: Facile synthesis and biological evaluation” (Eur J Med Chem, 2017).
Converted amounts (≈) assume the structure as drawn.

Tests used:
[1] = test system: Staphylococcus aureus; assay: Growth inhibition of Staphylococcus aureus NCIM 2010 at 10 ug/ml measured after 12 hrs relative to control; format: functional; details: NCIM 2010, 12 h, read-out: GI
Summary of the method: (§1)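 Bacteria grown in LB at 37 °C and 180 rpm to OD 1. Compounds added to wells, then 0.1% inoculum of 1 OD culture (620 nm). Growth read as OD at 620 nm after 8 h for gram-negative and after 12 h for gram-positive strains.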

[2] = test system: Bacillus subtilis; assay: Growth inhibition of Bacillus subtilis NCIM 2079 at 3 ug/ml measured after 12 hrs relative to control; format: functional; details: NCIM 2079, 12 h, read-out: GI; summary of the method: as §1
[3] = test system: Pseudomonas fluorescens; assay: Growth inhibition of Pseudomonas fluorescens NCIM 2036 at 30 ug/ml measured after 8 hrs relative to control; format: functional; details: NCIM 2036, 8 h, read-out: GI; summary of the method: as §1
[4] = test system: Pseudomonas fluorescens; assay: Growth inhibition of Pseudomonas fluorescens NCIM 2036 at 10 ug/ml measured after 8 hrs relative to control; format: functional; details: NCIM 2036, 8 h, read-out: GI; summary of the method: as §1
[5] = test system: Staphylococcus aureus; assay: Antibacterial activity against of Staphylococcus aureus NCIM 2010 measured after 12 hrs; format: functional; details: NCIM 2010, 12 h; summary of the method: as §1
[6] = test system: Mycobacterium tuberculosis; assay: Growth inhibition of Mycobacterium tuberculosis H37Ra ATCC 25177 at active stage at 100 ug/ml measured after 8 days by XTT dye based two fold dilution method relative to control; format: functional; details: H37Ra ATCC 25177, 192 h, read-out: GI
Summary of the method: (§2)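 MTB H37Ra was grown in Dubos medium, then exposed in Mycobacterium pheli minimal medium (pH 6.6) to compounds dissolved in DMSO. The assay ended on day 8 (active) or day 12 (dormant). Viable cells were measured by XTT reduction menadione assay at 470 nm, blank-corrected, relative to vehicle control. Triplicates were expressed as mean ± SD. MIC came from dose-response curves.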

[7] = test system: Mycobacterium tuberculosis; assay: Growth inhibition of Mycobacterium tuberculosis H37Ra ATCC 25177 at active stage at 50 ug/ml measured after 8 days by XTT dye based two fold dilution method relative to control; format: functional; details: H37Ra ATCC 25177, 192 h, read-out: GI; summary of the method: as §2
[8] = test system: Mycobacterium tuberculosis; assay: Growth inhibition of Mycobacterium tuberculosis H37Ra ATCC 25177 at dormant stage at 100 ug/ml measured after 12 days by XTT dye based two fold dilution method relative to control; format: functional; details: H37Ra ATCC 25177, 288 h, read-out: GI; summary of the method: as §2
[9] = test system: Mycobacterium tuberculosis; assay: Growth inhibition of Mycobacterium tuberculosis H37Ra ATCC 25177 at dormant stage at 25 ug/ml measured after 12 days by XTT dye based two fold dilution method relative to control; format: functional; details: H37Ra ATCC 25177, 288 h, read-out: GI; summary of the method: as §2
[10] = test system: Mycobacterium tuberculosis; assay: Growth inhibition of Mycobacterium tuberculosis H37Ra ATCC 25177 at dormant stage at 1.56 ug/ml measured after 12 days by XTT dye based two fold dilution method relative to control; format: functional; details: H37Ra ATCC 25177, 288 h, read-out: GI; summary of the method: as §2
[11] = test system: Mycobacterium tuberculosis; assay: Growth inhibition of Mycobacterium bovis BCG ATCC 35743 at dormant stage at 100 ug/ml measured after 12 days by nitrate reductase dye based two fold dilution method relative to control; format: functional; details: BCG str. ATCC 35743, 288 h, read-out: GI
Summary of the method: (§3)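 M. bovis BCG was grown in Dubos medium and assayed in Mycobacterium pheli minimal medium (pH 6.6), with compounds from DMSO stocks. Incubation lasted 8 days for active and 12 days for dormant cultures. Viability was read by nitrate reductase at 540 nm against cell-free blanks, with vehicle set as 100% growth. Primary screen was at 30, 10 and 3 µg/ml, in triplicate, mean ± SD. MIC was taken from dose-response curves.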

[12] = test system: Mycobacterium tuberculosis; assay: Growth inhibition of Mycobacterium bovis BCG ATCC 35743 at dormant stage at 50 ug/ml measured after 12 days by nitrate reductase dye based two fold dilution method relative to control; format: functional; details: BCG str. ATCC 35743, 288 h, read-out: GI; summary of the method: as §3
[13] = test system: Mycobacterium tuberculosis; assay: Growth inhibition of Mycobacterium bovis BCG ATCC 35743 at dormant stage at 25 ug/ml measured after 12 days by nitrate reductase dye based two fold dilution method relative to control; format: functional; details: BCG str. ATCC 35743, 288 h, read-out: GI; summary of the method: as §3
[14] = test system: Mycobacterium tuberculosis; assay: Growth inhibition of Mycobacterium bovis BCG ATCC 35743 at dormant stage at 12.5 ug/ml measured after 12 days by nitrate reductase dye based two fold dilution method relative to control; format: functional; details: BCG str. ATCC 35743, 288 h, read-out: GI
[15] = test system: Mycobacterium tuberculosis; assay: Growth inhibition of Mycobacterium bovis BCG ATCC 35743 at dormant stage at 6.25 ug/ml measured after 12 days by nitrate reductase dye based two fold dilution method relative to control; format: functional; details: BCG str. ATCC 35743, 288 h, read-out: GI; summary of the method: as §3
[16] = test system: Mycobacterium tuberculosis; assay: Growth inhibition of Mycobacterium bovis BCG ATCC 35743 at dormant stage at 3.13 ug/ml measured after 12 days by nitrate reductase dye based two fold dilution method relative to control; format: functional; details: BCG str. ATCC 35743, 288 h, read-out: GI; summary of the method: as §3
[17] = test system: Mycobacterium tuberculosis; assay: Growth inhibition of Mycobacterium bovis BCG ATCC 35743 at dormant stage at 0.78 ug/ml measured after 12 days by nitrate reductase dye based two fold dilution method relative to control; format: functional; details: BCG str. ATCC 35743, 288 h, read-out: GI; summary of the method: as §3
[18] = test system: Mycobacterium tuberculosis; assay: Growth inhibition of Mycobacterium bovis BCG ATCC 35743 at active stage at 50 ug/ml measured after 8 days by nitrate reductase dye based two fold dilution method relative to control; format: functional; details: BCG str. ATCC 35743, 192 h, read-out: GI
[19] = test system: Mycobacterium tuberculosis; assay: Growth inhibition of Mycobacterium bovis BCG ATCC 35743 at active stage at 6.25 ug/ml measured after 8 days by nitrate reductase dye based two fold dilution method relative to control; format: functional; details: BCG str. ATCC 35743, 192 h, read-out: GI; summary of the method: as §3
[20] = test system: Mycobacterium tuberculosis; assay: Growth inhibition of Mycobacterium bovis BCG ATCC 35743 at active stage at 0.78 ug/ml measured after 8 days by nitrate reductase dye based two fold dilution method relative to control; format: functional; details: BCG str. ATCC 35743, 192 h, read-out: GI; summary of the method: as §3
[21] = test system: Mycobacterium tuberculosis; assay: Growth inhibition of Mycobacterium bovis BCG ATCC 35743 at dormant stage at 30 ug/ml measured after 12 days by nitrate reductase dye based two fold dilution method relative to control; format: functional; details: BCG str. ATCC 35743, 288 h, read-out: GI; summary of the method: as §3
[22] = test system: Candida albicans; assay: Antifungal activity against Candida albicans NCIM 3471 by standard agar method; format: functional
Summary of the method: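 MICs determined by standard agar method; DMSO as solvent control.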

[23] = Cytotoxicity against primary HUVEC assessed as growth inhibition at 100 ug/ml measured after 48 hrs by MTT assay relative to control; format: toxicity, cell-based; details: human, read-out: GI
[24] = Cytotoxicity against human THP1 cells measured after 48 hrs by MTT assay; format: toxicity, cell-based, THP-1
Summary of the method: (§4)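 MTT assay with 48 h compound exposure. THP-1 macrophages made by 24 h PMA treatment. Each concentration tested in triplicate in one experiment. % cytotoxicity = (control−test)/(control−blank)×100, with control = cells + DMSO and blank = medium without cells. IC50 from % survival versus concentration plots.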

[25] = Cytotoxicity against human THP1 cells assessed as growth inhibition at 100 ug/ml measured after 48 hrs by MTT assay relative to control; format: toxicity, cell-based, THP-1; details: read-out: GI; summary of the method: as §4
[26] = Cytotoxicity against […]-differentiated human THP1 cells assessed as growth inhibition at 100 ug/ml measured after 48 hrs by MTT assay relative to control; format: toxicity, cell-based, THP-1; details: read-out: GI; summary of the method: as §4
[27] = Cytotoxicity against human A549 cells measured after 48 hrs by MTT assay; format: toxicity, cell-based
[28] = Cytotoxicity against human PANC1 cells assessed as growth inhibition at 100 ug/ml measured after 48 hrs by MTT assay relative to control; format: toxicity, cell-based, PANC-1; details: read-out: GI
[29] = Selectivity index, ratio of GI50 for human THP1 cells to MIC for Mycobacterium tuberculosis H37Ra ATCC 25177 at dormant stage; format: toxicity, cell-based, THP-1; details: read-out: Selectivity Index
Summary of the method: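 SI is the cell-line GI50 divided by the dormant-stage mycobacterial MIC. […] THP-1 macrophages were PMA-differentiated for 24 h.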

SMILES	inhibition of growth at 10 µg/mL [1] [%]	inhibition of growth at 3 µg/mL [2] [%]	inhibition of growth at 30 µg/mL [3] [%]	inhibition of growth at 10 µg/mL [4] [%]	MIC [5] [µg/mL]	inhibition of growth at 100 µg/mL [6] [%]	inhibition of growth at 50 µg/mL [7] [%]	inhibition of growth at 100 µg/mL [8] [%]	inhibition of growth at 25 µg/mL [9] [%]	inhibition of growth at 1.56 µg/mL [10] [%]	inhibition of growth at 100 µg/mL [11] [%]	inhibition of growth at 50 µg/mL [12] [%]	inhibition of growth at 25 µg/mL [13] [%]	inhibition of growth at 12.5 µg/mL [14] [%]	inhibition of growth at 6.25 µg/mL [15] [%]	inhibition of growth at 3.13 µg/mL [16] [%]	inhibition of growth at 0.78 µg/mL [17] [%]	inhibition of growth at 50 µg/mL [18] [%]	inhibition of growth at 6.25 µg/mL [19] [%]	inhibition of growth at 0.78 µg/mL [20] [%]	further results
COc1ccc2cc(/C=C3\SC(=S)NC3=O)c(Cl)nc2c1	44	-4.12	46.2	43.5	> 30	96.4	102	85.2	103	-28.4	99	100	99.8	98.8	94	81.6	-50.5	99.9	96.6	-60.1	inhibition of growth at 30 µg/mL [21]: 10.1%; MIC [22]: 50 µg/mL (≈ 148 µM); inhibition at 48 h, 100 ug/ml [23]: 25.4%; GI50 at 48 h [24]: > 100 µg/mL; inhibition at 48 h, 100 ug/ml [25]: 26.7%; inhibition at 48 h, 100 ug/ml [26]: 31.3%; GI50 at 48 h [27]: > 100 µg/mL; inhibition at 48 h, 100 ug/ml [28]: 29.8%
O=C1NC(=S)S/C1=C\c1cc2cc(F)ccc2nc1Cl	71.3	-6.11	50.2	54.6	22.6 (≈ 69.7 µM)	101	119	97.3	95.7	-0.73	98.5	100	100	100	100	25.5	-38.3	99	99.5	-54.6	inhibition of growth at 30 µg/mL [21]: 76.5%; MIC [22]: 50 µg/mL (≈ 154 µM); inhibition at 48 h, 100 ug/ml [23]: 34.2%; GI50 at 48 h [24]: > 100 µg/mL; inhibition at 48 h, 100 ug/ml [25]: 26.3%; inhibition at 48 h, 100 ug/ml [26]: 19.2%; GI50 at 48 h [27]: > 100 µg/mL; inhibition at 48 h, 100 ug/ml [28]: 37.5%; selectivity ratio [29]: 5.6
